The results in this text go back to ChEMBL document CHEMBL2062368, “The cell adhesion and proliferation activities of a peptide derived from human tenascin-C are dependent on two Ile residues” (Bioorg Med Chem, 2012).

Activity calls are given as the source filed them. No cut-off for these calls is given here.

Format in all cases: cell-based
Conditions in all cases: NIH3T3

The target of test [1] is T1, Syndecan-4 (Mus musculus) (UniProt O35988).
T1 sequence (whole entry): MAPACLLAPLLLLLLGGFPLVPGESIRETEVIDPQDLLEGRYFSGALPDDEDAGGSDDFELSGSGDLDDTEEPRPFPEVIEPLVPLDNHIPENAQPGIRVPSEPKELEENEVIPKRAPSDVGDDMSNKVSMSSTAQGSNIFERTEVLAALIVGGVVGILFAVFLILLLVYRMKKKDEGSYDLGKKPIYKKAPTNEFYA
Put plainly: Binding affinity to syndecan 4 in mouse NIH/3T3 cells assessed as stimulation of beta 1 integrin-mediated cell adhesion at 50 ug/ml […] by microscopic analysis. In outline:
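Wells coated with fibronectin at 37 °C, blocked with BSA. NIH-3T3 cell suspension plus peptide (50 µg/ml) or PBS control incubated 1 h at 37 °C. Non-adhered cells washed off; attached cells counted by microscope in 4 independent fields. Mean ± S.E. of triplicate measurements.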

The target in test [2] is T1, Syndecan-4 (Mus musculus). Put plainly: Binding affinity to syndecan 4 in mouse NIH/3T3 cells assessed as stimulation of beta 1 integrin-mediated cell spreading at 50 ug/ml […] by microscopic analysis. In outline: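 Fibronectin-coated, BSA-blocked wells; NIH-3T3 cells incubated with peptide (50 µg/ml) or PBS control for 1 h at 37 °C, then washed. Spread cells counted under a microscope in 4 independent fields; mean ± S.E. of triplicates.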

The target in test [3] is T1, Syndecan-4 (Mus musculus). Put plainly: Binding affinity to syndecan 4 in mouse NIH/3T3 cells assessed as increase in cell proliferation at 25 to 50 ug/ml after 2 days by MTT assay relative to TNIIIA2 peptide. In outline: (§1)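 NIH-3T3 cells with peptide at 25 and 50 µg/ml on fibronectin-coated, BSA-blocked wells, 2 days at 37 °C. MTT (0.5 mg/ml in phenol-red-free RPMI-1640) added for a further 3 h. Dye solubilized in acidic isopropanol (0.04 M HCl), absorbance read at 570 nm minus 650 nm background.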
(In general: Tetrazolium assays rely on reduction of a dye to a coloured formazan, in cell work by metabolically active cells.)

For test [4], the target named is T1, Syndecan-4 (Mus musculus). Put plainly: Binding affinity to syndecan 4 in mouse NIH/3T3 cells assessed as induction of cell proliferation at 25 to 50 ug/ml after 2 days by MTT assay. In outline: as §1

H-ASTDLPGLKAATHYTITIRGVKC-OH: the outcome in test [1] and in test [2] was inactive. The fold change (FC) in test [3] stood at 2.
As for H-RSTDLPGLAAATHYTITIRGVKC-OH, the result in test [1] and in test [2] was inactive. Moreover, the fold change (FC) in test [3] came to 2.
As to H-RSTDLPGLKAATHATITIRGVKC-OH, the result in test [1] was Active. Besides, the outcome in test [2] was inactive.
As to H-RSTDLPGLKAATHYAITIRGVKC-OH, the outcome in test [1] was Active.
Consider H-RSTDLPGLKAATHYTATIRGVKC-OH, for which the outcome in test [1] was Active. Moreover, the result in test [2] and in test [4] was inactive.
Consider H-RSTDLPGLKAATHYTIAIRGVKC-OH, for which the result in test [1] was Active.
As for H-RSTDLPGLKAATHYTITARGVKC-OH, the outcome in test [1] was Active. Besides, the result in test [2] and in test [4] was inactive.
Turning to H-RSTDLPGLKAATHYTITIAGVKC-OH, the outcome in test [1] and in test [2] was inactive. The outcome in test [4] was Active.
For the substance H-RSTDLPGLKAATHYTITIRGVKC-OH, the outcome in test [1], in test [2] and in test [4] was Active.
